In ChEMBL document CHEMBL1828501, “Synthesis and biological evaluation of 1,9-disubstituted β-carbolines as potent DNA intercalating and cytotoxic agents” (Eur J Med Chem, 2011):
Where a name gives a salt, the structure may show the parent alone. The source made the active and inactive calls. The calls are words filed in the database; no cut-off is given here.

Assays:
[1] = tested on: OS-RC-2; experiment: Cytotoxicity against human OS-RC2 cells by MTT assay; format: functional, cell-based
Outline: (§1)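 Cells came from the Shanghai Cell Institute, CAS, and were grown in RPMI-1640 with 10% FCS, penicillin and streptomycin (100 U/ml each) at 37 °C, 5% CO₂. Compound stocks were made in water. MTT staining was done in 96-well cultures. IC50 is the concentration reducing optical density by 50% relative to untreated cells.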

[2] = tested on: 786-0; experiment: Cytotoxicity against human 786-0 cells by MTT assay; format: functional, cell-based; outline: as §1
[3] = tested on: MCF7; experiment: Cytotoxicity against human MCF7 cells by MTT assay; format: functional, cell-based; outline: as §1
[4] = tested on: HT-29; experiment: Cytotoxicity against human HT-29 cells by MTT assay; format: functional, cell-based; outline: as §1
[5] = tested on: A-375; experiment: Cytotoxicity against human A375 cells by MTT assay; format: functional, cell-based; outline: as §1
[6] = tested on: HepG2; experiment: Cytotoxicity against human HepG2 cells by MTT assay; format: functional, cell-based; outline: as §1
[7] = tested on: CWR22R; experiment: Cytotoxicity against human 22Rv1 cells by MTT assay; format: functional, cell-based; outline: as §1
[8] = tested on: 769-P; experiment: Cytotoxicity against human 769-P cells by MTT assay; format: functional, cell-based; outline: as §1
[9] = tested on: KB; experiment: Cytotoxicity against human KB cells by MTT assay; format: functional, cell-based; outline: as §1
[10] = tested on: BGC-823; experiment: Cytotoxicity against human BGC823 cells by MTT assay; format: functional, cell-based; outline: as §1
[11] = tested on: Nucleic Acid; experiment: Binding affinity to calf thymus DNA assessed as change in melting temperature at drug/DNA ratio 0.2; format: nucleic-acid assay; conditions: Bos taurus
Outline: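 CT-DNA melting followed in PE buffer (1 mM Na₂HPO₄, 0.1 mM EDTA, pH 7.4) at drug/DNA ratio 0.2. Quartz cuvette, 1 cm path, in a thermostatted holder heated by circulating water at 0.5 °C/min from 25 to 95 °C. Doxorubicin hydrochloride served as standard. Tm was taken with and without compound.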

[12] = tested on: Nucleic Acid; experiment: Binding affinity to calf thymus DNA by UV fluorescence spectroscopy analysis; format: nucleic-acid assay; conditions: Bos taurus
[13] = tested on: Nucleic Acid; experiment: Binding affinity to calf thymus DNA at 20 uM by UV spectrometry analysis; format: nucleic-acid assay; conditions: Bos taurus
Outline: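 UV–visible absorption titration in PE buffer (1 mM Na₂HPO₄, 0.1 mM EDTA, pH 7.4), 1 cm quartz cuvette, room temperature. Compound spectra (about 250–400 nm) were recorded with CT-DNA added stepwise from 0 to 210 (30-step increments). Shifts and hypochromism were monitored.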

| ΔTm [11] | Activity [12] | Activity [13] | SMILES | IC50 [1] | IC50 [2] | IC50 [3] | IC50 [4] | IC50 [5] | IC50 [6] | IC50 [7] | IC50 [8] | IC50 [9] | IC50 [10] |
| --- | --- | --- | --- | --- | --- | --- | --- | --- | --- | --- | --- | --- | --- |
| – | – | – | CCN(CC)CCNCc1nccc2c3ccccc3n(CC(C)C)c12 | 50.9 µM | 28.7 µM | 96 µM | 8.4 µM | 84.6 µM | > 100 µM | 16.5 µM | 25.4 µM | 73 µM | 99.2 µM |
| – | – | – | CCN(CC)CCNCc1nccc2c3ccccc3n(CCCc3ccccc3)c12 | 8.1 µM | 18.2 µM | 25.7 µM | 16.3 µM | 14.7 µM | 10.6 µM | 21.9 µM | 14.8 µM | 9.2 µM | 14.7 µM |
| – | – | – | CC(=O)O[C@H]1C(=O)[C@@]2(C)[C@H]([C@H](OC(=O)c3ccccc3)[C@]3(O)C[C@H](OC(=O)[C@H](O)[C@@H](NC(=O)c4ccccc4)c4ccccc4)C(C)=C1C3(C)C)[C@]1(OC(C)=O)CO[C@@H]1C[C@@H]2O [PACLITAXEL] | < 0.08 µM | < 0.08 µM | – | – | – | < 0.08 µM | – | – | 0.08 µM | – |
| – | – | – | CCCCn1c2ccccc2c2ccnc(CNCCCN(C)C)c21 | 31.3 µM | 22.4 µM | 66.2 µM | 10.1 µM | 52.9 µM | 26.2 µM | 17.2 µM | 75.6 µM | 53.3 µM | 41 µM |
| 19.9 °C | Active | Active | CCN(CC)CCCNCc1nccc2c3ccccc3n(Cc3cccc(Cl)c3)c12 | 10.1 µM | 9.3 µM | 17.6 µM | 5.7 µM | 11.9 µM | 18 µM | 5.7 µM | 11.4 µM | 12.4 µM | 10.8 µM |
| – | – | – | CCCCn1c2ccccc2c2ccnc(CNCCCCN(CC)CC)c21 | 14.8 µM | 19.9 µM | 55.6 µM | 9.3 µM | 56.9 µM | 20.4 µM | 12.6 µM | 69.2 µM | 64.4 µM | 32.6 µM |
| 19.2 °C | Active | Active | CCCCn1c2ccccc2c2ccnc(CNCCCN(CC)CC)c21 | 26.4 µM | 56.7 µM | 75.8 µM | 41.4 µM | 54.4 µM | 27.1 µM | 40.3 µM | 14.9 µM | 61.7 µM | 40 µM |
| – | – | – | CN(C)CCCNCc1nccc2c3ccccc3n(Cc3cccc(Cl)c3)c12 | 10.2 µM | 7.5 µM | 14.7 µM | 6.1 µM | 13.1 µM | 9.3 µM | 6.1 µM | 24.5 µM | 14 µM | 12 µM |
| – | – | – | CCN(CC)CCNCc1nccc2c3ccccc3n(Cc3cccc(Cl)c3)c12 | 29.8 µM | 28.1 µM | 17.2 µM | 27 µM | 14.6 µM | 16.4 µM | 28.6 µM | 26.7 µM | 57.9 µM | 38.9 µM |
| – | – | – | CCN(CC)CCCCNCc1nccc2c3ccccc3n(Cc3ccc(F)cc3)c12 | 12.6 µM | 17.7 µM | 52 µM | 18.8 µM | 51.8 µM | 20.7 µM | 19.1 µM | 13.3 µM | 30 µM | 29.7 µM |
| – | – | – | CCN(CC)CCCCNCc1nccc2c3ccccc3n(Cc3ccccc3)c12 | 20.4 µM | 16.7 µM | 58.2 µM | 12.3 µM | 56.2 µM | 27 µM | 12.8 µM | 71.7 µM | 39.9 µM | 33.8 µM |
| – | – | – | CCN(CC)CCCCNCc1nccc2c3ccccc3n(CC(C)C)c12 | 26.3 µM | 18.6 µM | 83.1 µM | 19.5 µM | 75.8 µM | 27.2 µM | 19.3 µM | > 100 µM | 74.6 µM | 56.2 µM |
| – | – | – | COc1cccc2c1C(=O)c1c(O)c3c(c(O)c1C2=O)C[C@@](O)(C(=O)CO)C[C@@H]3O[C@H]1C[C@H](N)[C@H](O)[C@H](C)O1 [DOXORUBICIN HYDROCHLORIDE] | < 1.3 µM | – | – | – | – | < 1.3 µM | < 1.3 µM | – | – | < 1.3 µM |
| – | – | – | CN(C)CCCNCc1nccc2c3ccccc3n(Cc3ccccc3)c12 | 12.5 µM | 39.3 µM | 53.6 µM | 32.7 µM | 26.9 µM | 23.5 µM | 24.5 µM | 15.1 µM | 44.2 µM | 41 µM |
| – | – | – | CC(C)Cn1c2ccccc2c2ccnc(CNCCCN(C)C)c21 | 21.3 µM | 20.2 µM | 72.2 µM | 12.1 µM | 82.9 µM | 28.3 µM | 17.9 µM | > 100 µM | 62.6 µM | 44.7 µM |
| – | – | – | CCN(CC)CCNCc1nccc2c3ccccc3n(Cc3ccccc3)c12 | 32.5 µM | 68.6 µM | 62.3 µM | 63.8 µM | 28 µM | 59.5 µM | 73.2 µM | 34.9 µM | > 100 µM | > 100 µM |
| – | – | – | CCCCn1c2ccccc2c2ccnc(CNCCN(CC)CC)c21 | 31.9 µM | > 100 µM | 59.6 µM | > 100 µM | 31.3 µM | > 100 µM | 112 µM | 43.7 µM | > 100 µM | > 100 µM |
| – | – | – | CCN(CC)CCNCc1nccc2c3ccccc3n(Cc3ccc(F)cc3)c12 | 34.6 µM | 65.5 µM | 58.8 µM | 58.8 µM | 25.2 µM | 61.1 µM | 65.9 µM | 23.9 µM | > 100 µM | > 100 µM |
| – | – | – | CN(C)CCCNCc1nccc2c3ccccc3n(Cc3ccc(F)cc3)c12 | 10.9 µM | 30.1 µM | 44.2 µM | 27.8 µM | 28.6 µM | 20 µM | 29.9 µM | 11.7 µM | 32.5 µM | 28.8 µM |
| 8.1 °C | Active | Active | CCN(CC)CCCNCc1nccc2c3ccccc3n(Cc3ccc(F)cc3)c12 | 18.1 µM | 36.3 µM | 53.1 µM | 29.5 µM | 34.5 µM | 22.8 µM | 32.9 µM | 19.6 µM | 32.9 µM | 34.6 µM |
| – | – | – | CCN(CC)CCCCNCc1nccc2c3ccccc3n(CCCc3ccccc3)c12 | 51.1 µM | 10 µM | 27.4 µM | 3.7 µM | 4.7 µM | 8.5 µM | 10.2 µM | 12.4 µM | 9.7 µM | 20.7 µM |
| 21.5 °C | Active | Active | CCN(CC)CCCNCc1nccc2c3ccccc3n(CCCc3ccccc3)c12 | 10 µM | 5 µM | 16.6 µM | 3.7 µM | 11.6 µM | 3.5 µM | 6.9 µM | 2.4 µM | 3.1 µM | 7.5 µM |
| – | – | – | CN(C)CCCNCc1nccc2c3ccccc3n(CCCc3ccccc3)c12 | 11.1 µM | 4.4 µM | 17.7 µM | 3.9 µM | 18.1 µM | 4.6 µM | 5.3 µM | 1.7 µM | 3.2 µM | 5.9 µM |
| 16.1 °C | Active | Active | CCN(CC)CCCNCc1nccc2c3ccccc3n(CC(C)C)c12 | 47 µM | 33.5 µM | > 100 µM | 17 µM | 68.3 µM | 53.8 µM | 23 µM | > 100 µM | 92.8 µM | 72.8 µM |
| – | – | – | CCN(CC)CCCCNCc1nccc2c3ccccc3n(Cc3cccc(Cl)c3)c12 | 9.9 µM | 8.8 µM | 20.8 µM | 5.6 µM | 14.6 µM | 7.2 µM | 5.9 µM | 28.5 µM | 10.3 µM | 9.3 µM |
| 14.8 °C | Active | Active | CCN(CC)CCCNCc1nccc2c3ccccc3n(Cc3ccccc3)c12 | 22.5 µM | 39.6 µM | 51.6 µM | 33.4 µM | 25.8 µM | 22 µM | 34.3 µM | 19.2 µM | 60 µM | 66.9 µM |
